“And” between values parts separate entries of the source, which are not always exact repeats. Equal values may be shown once. Where no end group is shown, it is not given here.
Assays:
Assay type in all cases: cell-based
[1] = biological target: T1, S. pneumoniae ComD1 receptor (Streptococcus pneumoniae serotype 2, UniProt A0A0H2ZM50); assay: β-galactosidase reporter assay, competitive inhibition
T1 sequence (A0A0H2ZM50 1-441): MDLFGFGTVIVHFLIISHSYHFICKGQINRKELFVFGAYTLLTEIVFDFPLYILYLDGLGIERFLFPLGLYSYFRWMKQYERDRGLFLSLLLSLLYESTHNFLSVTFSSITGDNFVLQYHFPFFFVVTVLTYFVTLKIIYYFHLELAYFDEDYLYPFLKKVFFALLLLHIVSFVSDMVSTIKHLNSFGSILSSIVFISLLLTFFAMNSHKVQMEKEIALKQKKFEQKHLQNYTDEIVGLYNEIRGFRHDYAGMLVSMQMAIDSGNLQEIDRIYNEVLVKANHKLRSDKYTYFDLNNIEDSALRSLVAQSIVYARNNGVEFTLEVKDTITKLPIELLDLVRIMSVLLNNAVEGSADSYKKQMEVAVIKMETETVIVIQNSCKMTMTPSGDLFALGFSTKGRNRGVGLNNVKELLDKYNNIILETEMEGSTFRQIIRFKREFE
In short: (§1)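 Cultures were prepared as for agonism: overnight THY with chloramphenicol, diluted to early exponential phase. Wells held native CSP at a fully activating level (50 nM CSP1 for D39/ComD1; 250 nM CSP2 for TIGR4/ComD2), with test peptide added from a 1 mM stock in triplicate. Controls were CSP plus DMSO, and DMSO alone. Plates were incubated 30 min at 37 °C, then lysed and read by ONPG. IC50 was taken from concentration series.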

[2] = biological target: T2, S. pneumoniae ComD2 receptor (Streptococcus pneumoniae serotype 4, UniProt A0A0H2US84); assay: as above
T2 sequence (A0A0H2US84 1-441): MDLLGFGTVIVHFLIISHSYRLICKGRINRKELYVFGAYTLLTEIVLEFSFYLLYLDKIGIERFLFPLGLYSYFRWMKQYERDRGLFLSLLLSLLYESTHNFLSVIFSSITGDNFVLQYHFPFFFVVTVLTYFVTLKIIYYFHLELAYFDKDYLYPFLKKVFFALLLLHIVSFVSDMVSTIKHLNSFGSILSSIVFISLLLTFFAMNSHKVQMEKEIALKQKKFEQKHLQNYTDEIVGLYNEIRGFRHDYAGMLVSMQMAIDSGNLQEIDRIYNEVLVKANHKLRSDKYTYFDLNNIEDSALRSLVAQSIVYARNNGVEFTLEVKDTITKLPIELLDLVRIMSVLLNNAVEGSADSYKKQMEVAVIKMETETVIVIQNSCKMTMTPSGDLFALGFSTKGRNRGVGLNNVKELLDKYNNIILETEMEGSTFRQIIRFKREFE
In short: as §1

[3] = biological target: T1, S. pneumoniae ComD1 receptor; assay: β-galactosidase reporter assay, agonism
In short: (§2)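 Reporter strains carry lacZ under the comX promoter. Strains were grown from THY agar (5% horse serum, 4 μg mL−1 chloramphenicol; 8 h, 37 °C, 5% CO2), then overnight (15 h) in THY with chloramphenicol. Cultures were diluted 1:50 (D39) or 1:10 (TIGR4) and grown to OD600 0.30–0.35 or 0.20–0.25.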

[4] = biological target: T2, S. pneumoniae ComD2 receptor; assay: β-galactosidase reporter assay, agonism
In short: as §2

Sequence: AIRQTHIFFFNFFKRR [S. mitis-CSP-2-E1AN7II8F]
- IC50 [1]: 204 nM
- IC50 [2]: 135 nM

Sequence: AIRQTHNIFFNFFKRR [S. mitis-CSP-2-E1A]
- IC50 [1]: 497 nM

Sequence: AMRLTHNFFFNFFKRR [S. mitis-CSP-2-E1AI2MQ4LI8F]
- IC50 [1]: 317 nM

Sequence: AMRLTHNIFFNFFKRR [S. mitis-CSP-2-E1AI2MQ4L]
- IC50 [1]: 54.2 nM

Sequence: AMRQTHFFFFNFFKRR [S. mitis-CSP-2-E1AI2MN7FI8F]
- IC50 [1]: 294 nM
- IC50 [2]: 418 nM

Sequence: AMRQTHIFFFNFFKRR [S. mitis-CSP-2-E1AI2MN7II8F]
- IC50 [1]: 141 nM
- IC50 [2]: 32.9 nM

Sequence: AMRQTHNFFFNFFKRR [S. mitis-CSP-2-E1AI2MI8F]
- IC50 [1]: 143 nM

Sequence: AMRQTHNIFFNFFKRR [S. mitis-CSP-2-E1AI2M]
- IC50 [1]: 85.4 nM

Sequence: EIRLTHFFFFNFFKRR [S. mitis-CSP-2-Q4LN7FI8F]
- EC50 [3]: 427 nM
- EC50 [4]: 87.2 nM

Sequence: EIRLTHFIFFNFFKRR [S. mitis-CSP-2-Q4LN7F]
- EC50 [3]: 371 nM
- EC50 [4]: 322 nM

Sequence: EIRLTHFIFFNLFKRR [S. mitis-CSP-2-Q4LN7FF12L]
- EC50 [3]: 426 nM

Sequence: EIRLTHIFFFNFFKRR [S. mitis-CSP-2-Q4LN7II8F]
- EC50 [3]: 242 nM

Sequence: EIRLTHIIFFNFFKRR [S. mitis-CSP-2-Q4LN7I]
- EC50 [3]: 348 nM
- EC50 [4]: 315 nM

Sequence: EIRLTHNFFFNFFKRR [S. mitis-CSP-2-Q4LI8F]
- EC50 [3]: 280 nM
- EC50 [4]: 370 nM

Sequence: EIRLTHNIFFFFFKRR [S. mitis-CSP-2-Q4LN11F]
- EC50 [3]: 9.38 nM
- EC50 [4]: 434 nM

Sequence: EIRLTHNIFFNFFKRR [S. mitis-CSP-2-Q4L]
- EC50 [3]: 88.2 nM
- EC50 [4]: 252 nM

Sequence: EIRLTHNIFFNLFKRR [S. mitis-CSP-2-Q4LF12L]
- EC50 [3]: 68.7 nM
- EC50 [4]: 202 nM

Sequence: EIRQTHFFFFNFFKRR [S. mitis-CSP-2-N7FI8F]
- EC50 [4]: 24.6 nM

Sequence: EIRQTHFFFFNLFKRR [S. mitis-CSP-2-N7FI8FF12L]
- EC50 [3]: 101 nM
- EC50 [4]: 67.6 nM

Sequence: EIRQTHFIFFNFFKRR [S. mitis-CSP-2-N7F]
- EC50 [3]: 140 nM
- EC50 [4]: 471 nM

Sequence: EIRQTHFIFFNLFKRR [S. mitis-CSP-2-N7FF12L]
- EC50 [3]: 156 nM
- EC50 [4]: 533 nM

Sequence: EIRQTHIFFFNFFKRR [S. mitis-CSP-2-N7II8F]
- EC50 [3]: 87.2 nM
- EC50 [4]: 22.8 nM

Sequence: EIRQTHIFFFNLFKRR [S. mitis-CSP-2-N7II8FF12L]
- EC50 [3]: 891 nM

Sequence: EIRQTHIIFFNFFKRR [S. mitis-CSP-2-N7I]
- EC50 [3]: 101 nM
- EC50 [4]: 211 nM

Sequence: EIRQTHIIFFNLFKRR [S. mitis-CSP-2-N7IF12L]
- EC50 [3]: 613 nM
- EC50 [4]: 321 nM

Sequence: EIRQTHNFFFFFFKRR [S. mitis-CSP-2-I8FN11F]
- EC50 [3]: 12.2 nM
- EC50 [4]: 284 nM

Sequence: EIRQTHNFFFNFFKRR [S. mitis-CSP-2-I8F]
- EC50 [3]: 128 nM
- EC50 [4]: 209 nM

Sequence: EIRQTHNFFFNLFKRR [S. mitis-CSP-2-I8FF12L]
- EC50 [3]: 160 nM
- EC50 [4]: 202 nM

Sequence: EIRQTHNIFFFFFKRR [S. mitis-CSP-2-N11F]
- EC50 [3]: 4.63 nM
- EC50 [4]: 220 nM

Sequence: EIRQTHNIFFFLFKRR [S. mitis-CSP-2-N11FF12L]
- EC50 [3]: 4.97 nM
- EC50 [4]: 127 nM

Sequence: EIRQTHNIFFNFFKRR [S. mitis-CSP-2]
- EC50 [3]: 663 nM
- EC50 [4]: 635 nM

Sequence: EIRQTHNIFFNLFKRR [S. mitis-CSP-2-F12L]
- EC50 [3]: 54.3 nM
- EC50 [4]: 813 nM

Sequence: EMRLTHFIFFNFFKRR [S. mitis-CSP-2-I2MQ4LN7F]
- EC50 [3]: 137 nM
- EC50 [4]: 75.6 nM

Sequence: EMRLTHIIFFNFFKRR [S. mitis-CSP-2-I2MQ4LN7I]
- EC50 [3]: 155 nM
- EC50 [4]: 187 nM

Sequence: EMRLTHNFFFNFFKRR [S. mitis-CSP-2-I2MQ4LI8F]
- EC50 [3]: < 100 nM and 42 nM
- EC50 [4]: < 100 nM and 30 nM

Sequence: EMRLTHNIFFFFFKRR [S. mitis-CSP-2-I2MQ4LN11F]
- EC50 [3]: 14.8 nM
- EC50 [4]: 188 nM

Sequence: EMRLTHNIFFNFFKRR [S. mitis-CSP-2-I2MQ4L]
- EC50 [3]: 49.9 nM
- EC50 [4]: 141 nM

Sequence: EMRLTHNIFFNLFKRR [S. mitis-CSP-2-I2MQ4LF12L]
- EC50 [3]: 17.1 nM
- EC50 [4]: 139 nM

Sequence: EMRQTHFFFFNFFKRR [S. mitis-CSP-2-I2MN7FI8F]
- EC50 [3]: < 100 nM and 63.6 nM
- EC50 [4]: < 100 nM and 13.5 nM

Sequence: EMRQTHFIFFNFFKRR [S. mitis-CSP-2-I2MN7F]
- EC50 [3]: 131 nM
- EC50 [4]: 123 nM

Sequence: EMRQTHFIFFNLFKRR [S. mitis-CSP-2-I2MN7FF12L]
- EC50 [3]: 72.8 nM
- EC50 [4]: 112 nM

Sequence: EMRQTHIFFFNFFKRR [S. mitis-CSP-2-I2MN7II8F]
- EC50 [3]: < 100 nM and 61.6 nM
- EC50 [4]: < 100 nM and 2.67 nM

Sequence: EMRQTHIIFFFFFKRR [S. mitis-CSP-2-I2MN7IN11F]
- EC50 [3]: 568 nM

Sequence: EMRQTHIIFFNFFKRR [S. mitis-CSP-2-I2MN7I]
- EC50 [3]: 448 nM
- EC50 [4]: 54.8 nM

Sequence: EMRQTHNFFFFFFKRR [S. mitis-CSP-2-I2MI8FN11F]
- EC50 [3]: < 100 nM and 6.95 nM
- EC50 [4]: < 100 nM and 26.2 nM

Sequence: EMRQTHNFFFNFFKRR [S. mitis-CSP-2-I2MI8F]
- EC50 [3]: 151 nM
- EC50 [4]: 83.2 nM

Sequence: EMRQTHNIFFFFFKRR [S. mitis-CSP-2-I2MN11F]
- EC50 [3]: 17.7 nM
- EC50 [4]: 753 nM

Sequence: EMRQTHNIFFNFFKRR [S. mitis-CSP-2-I2M]
- EC50 [3]: 87.7 nM
- EC50 [4]: 136 nM

Sequence: EMRQTHNIFFNLFKRR [S. mitis-CSP-2-I2MF12L]
- EC50 [3]: 25.8 nM
- EC50 [4]: 146 nM

Source: article PMC7470514 (RSC Chemical Biology, 2020)
